Source: PubChem BioAssay AID2097 (Broad Institute, 2009)
The whole screen tested about 300,000 compounds, of which about 120 (0.04%) were called active.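 How the source made its calls: active means more than half of replicate wells score below -50%, meaning over 50% inhibition versus plate controls; inconclusive means some replicates but at most half score below -50%; inactive means no replicate scores below -50%.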 Many of the other results were omitted from the sample, so actives are more common in it than they were.

biological target: Glycogen synthase kinase-3 beta (Homo sapiens) (UniProt P49841); experiment: blockers of GSK3B enzyme activity – biochemical, cell-free homogeneous, HTS, primary screen (AID 2097); conditions: GST-GSK3beta kinase, ADP-Glo luminescence, 60 min; at 10 µM; active compounds read low;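 further: 0% = median DMSO wells and -100% = median GW8510 positive control wells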
Sequence (P49841 whole entry, looked up): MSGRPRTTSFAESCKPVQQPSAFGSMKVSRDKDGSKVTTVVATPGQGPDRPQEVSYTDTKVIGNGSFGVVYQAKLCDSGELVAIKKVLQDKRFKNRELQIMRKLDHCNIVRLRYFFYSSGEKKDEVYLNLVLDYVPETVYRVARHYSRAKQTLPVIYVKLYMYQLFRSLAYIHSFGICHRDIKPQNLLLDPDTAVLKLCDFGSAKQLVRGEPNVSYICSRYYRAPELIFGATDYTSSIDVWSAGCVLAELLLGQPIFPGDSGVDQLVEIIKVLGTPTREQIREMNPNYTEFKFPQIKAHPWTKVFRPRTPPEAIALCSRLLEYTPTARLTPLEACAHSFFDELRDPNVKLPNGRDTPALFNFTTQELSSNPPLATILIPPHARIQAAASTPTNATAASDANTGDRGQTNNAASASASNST
Summary of the method: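 Test system: GST-tagged human GSK3beta kinase, cell-free; evaluation: activity score scaled between in-plate DMSO and GW8510 controls; measured by: ADP-Glo luminescence; incubation: 60 min reaction, RT; benchmarks: DMSO and 20 µM GW8510; reagent: peptide substrate plus 25 µM ATP (final); medium: Tris/MgCl2 kinase buffer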

Activity score (negative = inhibition), inactive:
Cc1c(C(=O)NCCN(C)C)oc2ccc(S(=O)(=O)N3CCCC3)cc12 -4.78%
C[C@H](NC(=O)[C@@H]1Cc2ccccc2CN1C(=O)OC(C)(C)C)C(=O)NC1CCCC1 0.0958%
CC(C)n1cnc2c(Nc3cccc(Cl)c3)nc(N(CCO)CCCO)nc21 -11.5%
CCOc1ccc(/C=N/Nc2nncc(-c3ccccc3)n2)cc1OC -0.0724%
COc1ccc([N+](=O)[O-])cc1NC(=O)COC(=O)/C=C/c1ccco1 1.89%
COC(=O)c1ccc2c(C(C)(C)O)c(C(C)(C)O)[nH]c2c1 0.923%
Cc1ccc(C(=O)Nc2nc3ccc(Cl)cc3s2)o1 -1.18%
CCOC(=O)C1=C(CC)Nc2ccccc2N=C1NC(=O)c1cccc(S(=O)(=O)N2CCCC2)c1 3.96%
OCCCNc1nc(-c2ccccc2)c2cc(Cl)ccc2n1 0.00658%
CN1CCN(/N=C/c2ccc(-c3ccc([N+](=O)[O-])cc3)o2)CC1 -0.646%
CC(OC(=O)c1ccc(S(=O)(=O)N2CCOCC2)cc1)c1ccccc1 (configuration not stated) -0.509%
CC(=O)Nc1ccc(C(=O)Nc2cccc(S(=O)(=O)NC3=NCCC3)c2)cc1 1.23%
COc1ccccc1C(=O)Nc1ccnn1C1CCN(C(=O)C(C)(C)C)CC1 -0.909%
COc1ccc2c(c1OC)C(=O)N(c1ccc(O)cc1)C2 -1.79%
C[C@H](NC(=O)c1ccccc1Cl)C(=O)OCCOc1cccc(Cl)c1 -1.48%
O=c1c2c(ncn1Cc1ccccc1)nc1n2CCC1 -1.79%
CC(C)(C)NC(=O)CSC(=Nc1ccccc1F)NC#N 0.51%
CC(C)(C)NC(=O)CN(C(=O)c1csnn1)c1ccccc1-c1ccccc1 -0.766%
Cn1c(=O)[nH]c(=O)c2c1nc(N1CCN(C(c3ccccc3)c3ccccc3)CC1)n2CCO -22.6%
O=C(OCc1nnc(-c2ccccc2)o1)c1cc(=O)[nH]c2ccccc12 -0.304%
Cc1c(NC(=S)NC(=O)CCc2ccccc2)c(=O)n(-c2ccccc2)n1C 0.697%
Cc1ccc([N+](=O)[O-])cc1S(=O)(=O)N1CCCN(C)CC1 -1.01%
Cc1nc(C)c(-c2nnc(-c3cccc(S(=O)(=O)N(C)C)c3)o2)cc1C(=O)NN -3.56%
Cc1ccc(NC(=O)Cn2cccc2C2=NC(c3ccccc3)CO2)c(C)c1 (configuration not stated) -1.16%
CCCN1C2CCCC1CC(NC(=O)c1cccc(OC)c1)C2 (configuration not stated) 2.34%
CN(CCNC(=O)c1cc2c(-c3ccccc3F)nn(C)c2s1)C1CCCCC1 -2.3%
COC(=O)c1ccc(CN2C(=O)NC(c3ccccc3)(c3ccccc3)C2=O)o1 -0.96%
CCn1cc(C(=O)N[C@@H](C)C(=O)NCCO)c(=O)c2cc3c(cc21)OCO3 -0.599%
O=[N+]([O-])c1cc([N+](=O)[O-])c(Oc2cc(F)cc(F)c2F)cc1NN1CCCCC1 -1.52%
CC(NC(=O)C1CCCN(S(=O)(=O)c2ccc(-n3cnnn3)cc2)C1)c1ccc(F)cc1 (configuration not stated) -1.62%
COc1cc(NC(=O)C2CCN(c3cnccn3)CC2)cc(OC)c1 -0.841%
O=c1[nH]c2ccccc2n2c(-c3ccccc3)nnc12 -0.961%
CCCCN(C(=O)CSCC(=O)Nc1ccc(OC)cc1)c1c(N)n(CCC)c(=O)[nH]c1=O -1.15%
Cc1nnsc1S(=O)(=O)Cc1ccccc1Cl -0.424%
CC(=O)N1c2ccc(S(=O)(=O)N3CCCC(C(=O)Nc4ccc(C)cc4C)C3)cc2CC1C (configuration not stated) 0.432%
CCOC(OCC)c1ccc(/C=C\c2nccc(N)n2)cc1 -5.66%
Cc1cccc(CCNS(=O)(=O)c2ccc(S(=O)(=O)NC3CCCC3)cc2)c1 -0.921%
COc1ccc(C)cc1N(C)C(=O)c1coc(=O)c2ccccc12 3.14%
COc1ccc(Cl)cc1NC(=O)C(C)N1CCc2ccccc21 (configuration not stated) 0.322%
COC(=O)[C@]1(C)N[C@H](c2ccc(-c3ccc(Cl)c(Cl)c3)cc2)[C@@H]2C(=O)N(C)C(=O)[C@@H]21 -2.15%
Cc1cc(C)c(S(=O)(=O)c2ccccc2)c(OC(=O)c2c(F)cccc2Cl)n1 7.18%
N#Cc1ccccc1Sc1ccccc1C(=O)OCC(=O)NC1CCCCC1 5.54%
Cc1cc(Br)ccc1NC(=O)c1cnc(N2CCN(c3ccccn3)CC2)c2ccccc12 -4.35%
Cc1nnc(NC(=O)CCC(=O)N2CCC(C)CC2)s1 0.523%
Cc1ccc(NC(=O)c2ccc(CSc3ncnc4nc[nH]c34)cc2)c(C)c1 -7.49%
Cc1ccc2nc(NC(=O)CSc3nc(=O)n(CCCN(C)C)c4c3CCC4)sc2c1 2.91%
Cn1c(=O)c(=O)n(C)c2cc(S(=O)(=O)CCC(=O)N3CCCCC3)ccc21 2.02%
CCN(c1ccc2c(c1)OCO2)S(=O)(=O)c1cc(Br)cc2c1N(C(=O)C1CC1)CC2 -2.85%
CCC1(CC)NC(=O)N(CC(=O)OCC(=O)Nc2ccc(C(F)(F)F)cc2)C1=O -0.836%
COC(=O)c1cc2n(n1)CCCNC2=O 2.64%
O=C(NC1CCCC1)C(NS(=O)(=O)c1ccc(Br)s1)c1ccccc1 (configuration not stated) -0.275%
O=C(O)c1ccc2c(=O)n3c(nc2c1)/C(=C/c1ccc(OC(F)F)cc1OC(F)F)CC3 -1.21%
COCCNC(=O)C1CCN(S(=O)(=O)c2ccc3c(c2)OCCO3)CC1 -2.22%
O=C(Nc1cccc(F)c1)N1C2CCC1CC(O)(c1cccnc1)C2 (configuration not stated) 2.54%
CC(C)NS(=O)(=O)c1ccc(OCC(=O)NC2CCCCCC2)cc1 1.95%
CC(C)NC(=O)c1ccccc1S(=O)c1ccccc1C#N (configuration not stated) -1.11%
CC(=O)Nc1nc2c(s1)C(=O)NCC(C)(C)C2 3.79%
